The record followed here is ChEMBL document CHEMBL1150253, “Synthesis and anti-platelet evaluation of 2-benzoylaminobenzoate analogs” (Bioorg Med Chem, 2008).

Bounds are passed on as bounds.

Details in all cases: 0.05 h
Assay [1] has as its system Blood. The experiment in a line: Inhibition of thrombin-induced platelet aggregation in human blood after 3 mins by turbidimetric assay.
In assay [2] the test system is Blood. The experiment in a line: Inhibition of arachidonic acid-induced platelet aggregation in human blood after 3 mins by turbidimetric assay. The assay is classed as functional, tissue-based. The method, boiled down: (§1)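 Washed human platelets were prepared from ACD-anticoagulated blood of healthy volunteers who had taken no drugs for two weeks. They were resuspended at 3 × 10⁸/ml in Tyrode's solution with Ca²⁺ 2 mM, glucose 11.1 mM and BSA 3.5 mg/ml. Platelets were preincubated with DMSO (0.5%) or compound at 37 °C for 3 min, stirring at 1200 rpm. Inducers were arachidonic acid, collagen, U46619 or thrombin (0.1 U/ml). Aggregation was read by light transmission. IC50 is mean ± SEM, n = 3.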

Assay [3] deals with Blood. The experiment in a line: Inhibition of U46619-induced platelet aggregation in human blood after 3 mins by turbidimetric assay. The assay is classed as functional, tissue-based. Summed up: as §1
The test system of assay [4] is Blood. Put plainly: Inhibition of collagen-induced platelet aggregation in human blood after 3 mins by turbidimetric assay.

One may read the IC50 as the concentration that gives 50% inhibition. Regarding `CCOC(=O)c1ccc(Cl)cc1NC(=O)c1ccccc1F`, the IC50 in the assay with Blood [1] is greater than 100 µM; in the assay with Blood [2], 3.8 µM; with Blood [3], greater than 100 µM; with Blood [4], 20.1 µM.
With `CCOC(=O)c1ccc(Cl)cc1NC(=O)c1ccccc1Br`, the IC50 is greater than 100 µM with Blood [1], 3.6 µM in the assay on Blood [2], greater than 100 µM in the assay on Blood [3] and 13.9 µM in the assay with Blood [4].
Consider `CCOC(=O)c1ccc(Cl)cc1NC(=O)c1ccccc1C`, for which the IC50 is greater than 100 µM in the assay on Blood [1], 4.9 µM with Blood [2], greater than 100 µM in the assay with Blood [3] and 15.9 µM with Blood [4].
As to `CCCOC(=O)c1ccc(Cl)cc1NC(=O)c1ccccc1F`, the IC50 was greater than 100 µM in the assay on Blood [1], 1.6 µM in the assay on Blood [2], greater than 100 µM with Blood [3] and 11.6 µM in the assay with Blood [4].
Consider `CCCOC(=O)c1ccc(Cl)cc1NC(=O)c1ccccc1Br`, for which the half-maximal inhibitory concentration (IC50) in the assay on Blood [1] was greater than 100 µM; in the assay with Blood [2], 3.5 µM; with Blood [3] it was greater than 100 µM; with Blood [4] it was 9.5 µM.
On to `CCOC(=O)c1ccc(Cl)cc1NC(=O)c1ccccc1OC`, for which the IC50 in the assay with Blood [1] is greater than 100 µM; in the assay on Blood [2] it was 4.9 µM; in the assay with Blood [3], greater than 100 µM; in the assay on Blood [4] it was 46.4 µM.
On to `CCCOC(=O)c1ccc(Cl)cc1NC(=O)c1ccccc1OC`, for which the IC50 with Blood [1] was greater than 100 µM; in the assay with Blood [2] it was 23.4 µM; in the assay on Blood [3] it was greater than 100 µM; in the assay on Blood [4], greater than 100 µM.
As to `CCOC(=O)c1ccc(Cl)cc1NC(=O)c1ccccc1Cl`, the IC50 is greater than 100 µM with Blood [1], 1 µM with Blood [2], greater than 100 µM in the assay on Blood [3] and 7.6 µM in the assay with Blood [4].
For `CCCOC(=O)c1ccc(Cl)cc1NC(=O)c1ccccc1C`, the 50% inhibitory concentration (IC50) with Blood [1] is greater than 100 µM; in the assay with Blood [2], 2.2 µM; in the assay on Blood [3], greater than 100 µM; in the assay on Blood [4], 8.3 µM.
For `CCCNC(=O)c1ccc(Cl)cc1NC(=O)c1ccccc1Cl`, the 50% inhibitory concentration (IC50) in the assay on Blood [1] is greater than 100 µM; in the assay on Blood [2], 3.4 µM; with Blood [3], greater than 100 µM; in the assay on Blood [4], 4.1 µM.
For the molecule `CCCNC(=O)c1ccc(Cl)cc1NC(=O)c1ccccc1OC`, the half-inhibitory concentration (IC50) with Blood [1] is greater than 100 µM; with Blood [2] it was 6 µM; in the assay with Blood [3], greater than 100 µM; in the assay with Blood [4] it was 11.1 µM.
As for `CCOC(=O)c1ccc(F)cc1NC(=O)c1ccccc1C`, the half-inhibitory concentration (IC50) in the assay on Blood [2] turned out to be 21.1 µM; with Blood [4] it was 36.1 µM.
Consider `CCCOC(=O)c1ccc([N+](=O)[O-])cc1NC(=O)c1ccccc1OC`, for which the 50% inhibitory concentration (IC50) in the assay on Blood [1], in the assay on Blood [2] and in the assay with Blood [4] was greater than 100 µM throughout.
In the case of `CCCCOC(=O)c1ccc(Cl)cc1NC(=O)c1c(Cl)cccc1Cl`, the IC50 in the assay on Blood [1], with Blood [2], with Blood [3] and with Blood [4] was greater than 100 µM in each case.
With `CC(C)OC(=O)c1ccc(Cl)cc1NC(=O)c1c(F)cccc1F`, the IC50 in the assay on Blood [1] is greater than 100 µM; with Blood [2], greater than 100 µM; in the assay on Blood [3], greater than 100 µM; with Blood [4], 28.8 µM.
As for `CCCCOC(=O)c1ccc(Cl)cc1NC(=O)c1ccccc1OC`, the IC50 with Blood [1], in the assay with Blood [2], with Blood [3] and with Blood [4] was greater than 100 µM in each case.
Regarding `CCCCOC(=O)c1ccc(Cl)cc1NC(=O)c1ccccc1F`, the half-maximal inhibitory concentration (IC50) with Blood [1] is greater than 100 µM; with Blood [2] it was 3 µM; in the assay with Blood [3], greater than 100 µM; in the assay with Blood [4], 32.1 µM.
`CCCCNC(=O)c1ccc(Cl)cc1NC(=O)c1c(F)cccc1F`: the concentration for half-maximal inhibition (IC50) in the assay with Blood [1] was greater than 100 µM; in the assay on Blood [2], 3.5 µM; in the assay with Blood [3], greater than 100 µM; in the assay with Blood [4] it was 1 µM.
For `CCCOC(=O)c1ccc(F)cc1NC(=O)c1ccccc1Cl`, the figures for the IC50 in the assay on Blood [1], in the assay on Blood [2] and in the assay with Blood [4] were greater than 100 µM, 1.6 µM and 9.3 µM, respectively.
For `CCCOC(=O)c1ccc(F)cc1NC(=O)c1ccccc1Br` the same measures were greater than 100 µM, 3.3 µM and 16.7 µM.
For `CCCOC(=O)c1ccc(F)cc1NC(=O)c1ccccc1C` the same measures were greater than 100 µM, 2 µM and 25.1 µM.
For `CCCOC(=O)c1ccc(F)cc1NC(=O)c1ccccc1OC`, in that order: greater than 100 µM, 31.5 µM and 33.2 µM.
As to `CCOC(=O)c1ccc(Cl)cc1NC(=O)c1c(F)cccc1F`, the figures for the IC50 in the assay on Blood [1], in the assay with Blood [2] and with Blood [3] were greater than 100 µM, 0.9 µM and greater than 100 µM, respectively.
`CC(C)OC(=O)c1ccc(Cl)cc1NC(=O)c1ccccc1F`: the IC50 is greater than 100 µM in the assay with Blood [1], greater than 100 µM in the assay with Blood [2], greater than 100 µM in the assay with Blood [3] and 36.7 µM in the assay on Blood [4].
As for `CC(C)OC(=O)c1ccc(Cl)cc1NC(=O)c1ccccc1Cl`, the half-maximal inhibitory concentration (IC50) in the assay on Blood [1] is greater than 100 µM; in the assay on Blood [2], 82.2 µM; with Blood [3] it was greater than 100 µM; with Blood [4], 8.51 µM.
With `CCCOC(=O)c1ccc(F)cc1NC(=O)c1ccccc1F`, the IC50 in the assay with Blood [1] was greater than 100 µM; with Blood [2], 1.6 µM; in the assay on Blood [4], 14.5 µM.
Regarding `CCCCOC(=O)c1ccc(Cl)cc1NC(=O)c1c(F)cccc1F`, the concentration for half-maximal inhibition (IC50) with Blood [1] was greater than 100 µM; in the assay with Blood [2] it was 1.5 µM; with Blood [3] it was greater than 100 µM; in the assay on Blood [4] it was 21.8 µM.
On to `CCCOC(=O)c1ccc(C)cc1NC(=O)c1ccccc1F`, for which the IC50 was greater than 100 µM in the assay on Blood [1], 0.9 µM in the assay with Blood [2] and 11.3 µM with Blood [4].
Regarding `CCCOC(=O)c1ccc(C)cc1NC(=O)c1ccccc1Cl`, the IC50 in the assay with Blood [2] is 1.6 µM; in the assay on Blood [4] it was 7.8 µM.
In the case of `CCOC(=O)c1ccc(Cl)cc1NC(=O)c1c(Cl)cccc1Cl`, the concentration for half-maximal inhibition (IC50) with Blood [1] was greater than 100 µM; with Blood [2], 68.3 µM; in the assay with Blood [3], greater than 100 µM; in the assay with Blood [4] it was 32.3 µM.
As for `CCCOC(=O)c1ccc(Cl)cc1NC(=O)c1c(Cl)cccc1Cl`, the IC50 was greater than 100 µM in the assay on Blood [1], 38.4 µM with Blood [2], greater than 100 µM with Blood [3] and 29.7 µM in the assay with Blood [4].
For the molecule `CCCNC(=O)c1ccc(Cl)cc1NC(=O)c1ccccc1Br`, the IC50 was greater than 100 µM with Blood [1], 1.5 µM in the assay on Blood [2], greater than 100 µM with Blood [3] and 3.4 µM with Blood [4].
`CCCNC(=O)c1ccc(Cl)cc1NC(=O)c1ccccc1C`: the IC50 is greater than 100 µM in the assay on Blood [1], 8.4 µM with Blood [2], greater than 100 µM in the assay with Blood [3] and 10.3 µM in the assay on Blood [4].
Take `CCCCOC(=O)c1ccc(Cl)cc1NC(=O)c1ccccc1C`: the IC50 in the assay on Blood [1] was greater than 100 µM; in the assay on Blood [2] it was 4.7 µM; with Blood [3], greater than 100 µM; in the assay with Blood [4], 76.2 µM.
Regarding `CCCNC(=O)c1ccc(Cl)cc1NC(=O)c1c(F)cccc1F`, the half-inhibitory concentration (IC50) with Blood [1] is greater than 100 µM; with Blood [2] it was 2.9 µM; in the assay on Blood [3], greater than 100 µM; in the assay with Blood [4], 1 µM.
Consider `CCCCNC(=O)c1ccc(Cl)cc1NC(=O)c1ccccc1F`, for which the IC50 in the assay with Blood [1] was greater than 100 µM; in the assay on Blood [2] it was 3.5 µM; in the assay with Blood [3], greater than 100 µM; in the assay with Blood [4] it was 2.2 µM.
Consider `CCCOC(=O)c1ccc([N+](=O)[O-])cc1NC(=O)c1ccccc1F`, for which the IC50 in the assay on Blood [1] was greater than 100 µM; in the assay on Blood [2], 4.7 µM; in the assay on Blood [4], 3.5 µM.
In the case of `CCCOC(=O)c1ccc([N+](=O)[O-])cc1NC(=O)c1ccccc1Br`, the IC50 was greater than 100 µM with Blood [1], 2.5 µM in the assay with Blood [2] and 4.9 µM in the assay on Blood [4].
For `CCCOC(=O)c1ccc([N+](=O)[O-])cc1NC(=O)c1ccccc1C` the same measures were greater than 100 µM, 4.7 µM and 8 µM.
For `CCCOC(=O)c1ccc(C)cc1NC(=O)c1ccccc1C`, in that order: greater than 100 µM, 5.8 µM and 20.1 µM.
For `CCCOC(=O)c1ccc(C)cc1NC(=O)c1ccccc1OC`, in that order: greater than 100 µM, 10.4 µM and 62.5 µM.
With `CCCOC(=O)c1ccc([N+](=O)[O-])cc1NC(=O)c1ccccc1Cl`, the figures for the IC50 with Blood [1], with Blood [2] and in the assay with Blood [4] were greater than 100 µM, 2 µM and 2.9 µM, respectively.
With `CCCCOC(=O)c1ccc(Cl)cc1NC(=O)c1ccccc1Cl`, the IC50 was greater than 100 µM in the assay with Blood [1], 2.1 µM in the assay on Blood [2], greater than 100 µM with Blood [3] and 19.5 µM in the assay on Blood [4].
As to `COC(=O)c1ccc(Cl)cc1NC(=O)c1c(Cl)cccc1Cl`, the IC50 in the assay on Blood [1] was greater than 100 µM; in the assay with Blood [2], 12.6 µM; in the assay with Blood [3], greater than 100 µM; in the assay with Blood [4] it was 3.4 µM.
Regarding `CCCCOC(=O)c1ccc(Cl)cc1NC(=O)c1ccccc1Br`, the IC50 with Blood [1] is greater than 100 µM; with Blood [2], 7.1 µM; with Blood [3], greater than 100 µM; with Blood [4], 50.4 µM.
Turning to `CCOC(=O)c1ccc(F)cc1NC(=O)c1ccccc1Cl`, the IC50 came to 4.1 µM in the assay with Blood [2] and 11 µM with Blood [4].
With `CCCCNC(=O)c1ccc(Cl)cc1NC(=O)c1ccccc1Cl`, the IC50 was greater than 100 µM with Blood [1], 3.4 µM with Blood [2], greater than 100 µM in the assay with Blood [3] and 1.1 µM with Blood [4].
`CCCNC(=O)c1ccc(Cl)cc1NC(=O)c1ccccc1F`: the 50% inhibitory concentration (IC50) in the assay on Blood [1] is greater than 100 µM; with Blood [2], 1.9 µM; in the assay with Blood [3] it was greater than 100 µM; in the assay on Blood [4] it was 8.7 µM.
Take `CCCOC(=O)c1ccc(C)cc1NC(=O)c1ccccc1Br`: the IC50 in the assay on Blood [2] was 3.1 µM; in the assay with Blood [4], 27.3 µM.
